Laboratory results reported in ChEMBL document CHEMBL1124035, “1-Amino-substituted 4-methyl-5H-pyrido[4,3-b]indoles (gamma-carbolines) as tricyclic analogues of ellipticines: a new class of antineoplastic agents” (1988).
The source made the active and inactive calls. The calls are words filed in the database; no cut-off is given here.

Assays:
Calf thymus DNA = assay: Apparent DNA affinity constant; assay type: nucleic-acid assay; conditions: Bos taurus
Outline: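 Apparent DNA affinity constant was measured by competition with ethidium bromide. Buffer was 20 mM Na2HPO4/NaH2PO4, 0.1 M NaCl, 1 mM EDTA, pH 7.4, with calf thymus DNA at 10 μg/mL. Values are given in 10^6 M⁻¹.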

L1210 = assay: Ability to reduce the cell count to 50% in L1210 culture cells; assay type: functional; conditions: Mus musculus, read-out: ID50 (the source's name)
Outline: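 L1210 cells in exponential growth in RPMI 1640 with 2 mM glutamine, penicillin/streptomycin and 10% FCS, 37 °C, 5% CO2. Drugs dissolved in distilled water were added to cells at 0.8 × 10^5 cells/mL for 48 h, then cells were counted. ID50 is the concentration halving cell proliferation versus controls, from regression of dose-response data; mean of two independent experiments.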

Mus musculus [1] = assay: Antitumor activity against P388 leukemia in mice at a dose of 10 mg/kg administered intraperitoneally for 5 days; assay type: functional
Outline: (§1)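 CDF1 hybrid male or female mice, 10 per group, were inoculated ip with 10^6 viable P388 cells on day 0. Drugs in distilled water were given ip (0.1 mL/10 g body weight) daily D1-5. Vehicle, 5-fluorouracil and BD 84 were given the same way. T/C = median survival day of treated / controls × 100; T/C > 128% was significant; cures counted at D60.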

Mus musculus [2] = assay: Antitumor activity against P388 leukemia in mice at a dose of 20 mg/kg administered intraperitoneally for 5 days; assay type: functional; conditions: route intraperitoneal; outline: as §1
Mus musculus [3] = assay: Antitumor activity against P388 leukemia in mice at a dose of 40 mg/kg administered intraperitoneally; assay type: functional, organism-based; design: dose 40 mg/kg
Mus musculus [4] = assay: Antitumor activity against P388 leukemia in mice at a dose of 5 mg/kg administered intraperitoneally for 5 days; assay type: functional
Outline: (§2)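 CDF1 hybrid male or female mice, 10 per group, were inoculated ip on day 0 with 10^6 viable P388 leukemia cells. Drug in distilled water was given ip (0.1 mL/10 g body weight) daily on days 1-5, with vehicle, 5-fluorouracil and BD 84 controls given the same way. T/C = median survival of treated/controls × 100; T/C > 128% counted as significant.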

Mus musculus [5] = assay: Antitumor activity against P388 leukemia in mice at a dose of 80 mg/kg administered intraperitoneally for 5 days; assay type: functional, organism-based; design: dose 80 mg/kg; outline: as §2
Mus musculus [6] = assay: Antitumor activity against P388 leukemia in intraperitoneally for 5 days; assay type: functional; outline: as §1
Mus musculus [7] = assay: Antitumor activity against P388 leukemia in mice at a dose of 40 mg/kg administered intraperitoneally for 5 days; assay type: functional; conditions: route intraperitoneal; outline: as §2
Mus musculus [8] = assay: Antitumor activity against P388 leukemia in mice at a dose of 10 mg/kg administered intraperitoneally for 5 days; It is nontoxic at this dose; assay type: functional; conditions: route intraperitoneal; outline: as §1
Mus musculus [9] = assay: Antitumor activity against P388 leukemia in mice at a dose of 2.5 mg/kg administered intraperitoneally for 5 days; assay type: functional; conditions: route intraperitoneal; outline: as §1

| SMILES | K aff (Calf thymus DNA) | IC50 (L1210) | other results |
| --- | --- | --- | --- |
| CCN(CC)CCCCNc1ncc(C)c2c1c1cc(OC)ccc1n2C | 460000 M⁻¹ | 1300 nM |  |
| COc1ccc2c(c1)c1c(NCC(C)CN(C)C)ncc(C)c1n2C (stereo not drawn) | 150000 M⁻¹ | 1000 nM |  |
| CCN(CC)CCNc1ncc(C)c2c1c1cc(OC)ccc1n2C | 80000 M⁻¹ | 1200 nM |  |
| Cc1cnc(NCCCN2CCCC2)c2c3cc(O)ccc3n(C)c12 | 370000 M⁻¹ | 50 nM |  |
| CCN(CC)CC(O)CNc1ncc(C)c2c1c1cc(O)ccc1n2C (stereo not drawn) | 230000 M⁻¹ | 60 nM | T/C (Mus musculus [1]): Toxic; T/C (Mus musculus [4]): inactive |

Further lines, with some results ahead:

| K aff (Calf thymus DNA) | IC50 (L1210) | SMILES | other results |
| --- | --- | --- | --- |
| 220000 M⁻¹ | 1200 nM | CCNCCCNc1[nH]cc(C)c2nc3ccc(OC)cc3c1-2 | T/C (Mus musculus [1]; route intraperitoneal): 119%; T/C (Mus musculus [2]): 107%; T/C (Mus musculus [3]): Toxic; T/C (Mus musculus [4]; route intraperitoneal): 119% |
| 350000 M⁻¹ | 310 nM | CCN(CC)CCCCNc1ncc(C)c2c1c1cc(O)ccc1n2C |  |
| 220000 M⁻¹ | 300 nM | CCN(CC)CCCNc1[nH]cc(C)c2nc3ccc(OC)cc3c1-2 | T/C (Mus musculus [2]): 149%; T/C (Mus musculus [5]): Toxic; T/C (Mus musculus [6]): 147%; T/C (Mus musculus [7]): 176% |
| 140000 M⁻¹ | 10 nM | Cc1cnc(NCC(C)CN(C)C)c2c3cc(O)ccc3n(C)c12 (stereo not drawn) |  |
| 70000 M⁻¹ | 11200 nM | CN(C)CCCNc1[nH]ccc2nc3ccc(O)cc3c1-2 | T/C (Mus musculus [8]): 115%; T/C (Mus musculus [9]): 111%; T/C (Mus musculus [4]; route intraperitoneal): 102% |
